Consider 36 compounds from ChEMBL document CHEMBL3627639, “Structure-activity relationships of amide-phosphonate derivatives as inhibitors of the human soluble epoxide hydrolase” (Bioorg Med Chem, 2015).

≈ marks a conversion by molar mass, not a printed value.

Test system in one data set: not listed separately
The data set is described as follows: Aqueous solubility of the compound in sodium phosphate buffer at pH 7.4 at 25 +/- 1.5 degC by light scattering method. It counts as physicochemical. The procedure, abridged:
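Compound stock in DMSO added at varied concentrations to 0.1 M sodium phosphate pH 7.4, final DMSO:buffer 5:95 (v/v). Turbidity read as OD at 650 nm at 25 ± 1.5 °C. Signal-to-noise ≥2 counted as insoluble. Mean of three separate measurements.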
On to `CCOP(=O)(OCC)C(Nc1ccc(CNC(=O)Cc2ccc3ccccc3c2)cc1)C(C)(C)C` (stereo not given), for which the solubility (kinetic) (commonly the concentration staying in solution when a stock, usually in DMSO, is diluted into the medium) stood at 78 µM (≈ 38.7 µg/mL).
On the same count and under the same terms, with `CCOP(=O)(OCC)C(Nc1ccc(CNC(=O)NC23CC4CC(CC(C4)C2)C3)cc1)C(C)(C)C` (stereo not given) the figure was 78 µM (≈ 39.4 µg/mL); with `CCOP(=O)(OCC)C(Nc1ccc(CNC(=O)C23CC4CC(CC(C4)C2)C3)cc1)C(C)(C)C` (stereo not given), 125 µM (≈ 61.3 µg/mL).
Still for that read-out and setting: with `CCOP(=O)(OCC)C(Nc1ccc(CNC(=O)CC23CC4CC(CC(C4)C2)C3)cc1)C(C)(C)C` (stereo not given) the figure was 62 µM (≈ 31.3 µg/mL).

For a further data set, the target named is T1, Bifunctional epoxide hydrolase 2 (Homo sapiens, UniProt P34913).
T1 sequence (P34913 whole entry): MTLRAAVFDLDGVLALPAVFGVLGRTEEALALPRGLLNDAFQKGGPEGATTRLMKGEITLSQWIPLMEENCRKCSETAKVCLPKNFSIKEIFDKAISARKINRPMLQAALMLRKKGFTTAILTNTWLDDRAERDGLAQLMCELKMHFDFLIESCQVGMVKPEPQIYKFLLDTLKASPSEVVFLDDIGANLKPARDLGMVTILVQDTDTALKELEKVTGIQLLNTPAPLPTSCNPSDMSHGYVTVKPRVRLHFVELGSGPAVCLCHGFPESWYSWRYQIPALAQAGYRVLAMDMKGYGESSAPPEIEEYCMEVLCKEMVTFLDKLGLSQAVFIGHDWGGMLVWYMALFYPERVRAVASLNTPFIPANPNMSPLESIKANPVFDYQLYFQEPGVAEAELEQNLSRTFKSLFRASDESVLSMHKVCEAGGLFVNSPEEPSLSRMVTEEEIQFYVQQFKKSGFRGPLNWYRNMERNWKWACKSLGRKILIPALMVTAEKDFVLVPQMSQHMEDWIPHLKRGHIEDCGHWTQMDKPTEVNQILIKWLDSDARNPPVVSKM
The data set is described as follows: Inhibition of recombinant human sEH expressed in baculovirus infected insect Sf9 cells using CMNPC as substrate assessed as 6-methoxy-2-naphthadehyde level after 10 mins by fluorescence assay. In outline:
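Recombinant human sEH (6xHis-tagged, expressed in Sf9 cells, tag removed with TEV protease, purified by metal affinity then anion exchange; 1 nM) preincubated with compound in DMSO for 10 min in 25 mM Bis–Tris/HCl pH 7.0 at 30 °C. CMNPC substrate added (5 µM). 6-Methoxy-2-naphthaldehyde read at ex 330/em 465 nm over 10 min. IC50 by regression of ≥5 points; mean of three runs.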
`CCCC(Nc1ccc(CNC(=O)C23CC4CC(CC(C4)C2)C3)cc1)P(=O)(OCC)OCC` (stereo not given): the IC50 – broadly, the concentration that gives 50% inhibition – worked out at 58 nM.
On the same count and under the same terms, with `CCOP(=O)(OCC)C(Nc1ccc(CNC(=O)C23CC4CC(CC(C4)C2)C3)cc1)C(=O)c1ccccc1` (stereo not given) the figure was 69 nM; with `CCCCOP(=O)(OCCCC)C(Nc1ccc(CNC(=O)NC23CC4CC(CC(C4)C2)C3)cc1)C(C)(C)C` (stereo not given), 3 nM.
Same read-out and setting: with `CCOP(=O)(OCC)C(Nc1ccc(CNC(=O)c2ccc(OC(F)(F)F)cc2)cc1)C(C)(C)C` (stereo not given) the figure was 24 nM; with `CCOP(=O)(OCC)C(Nc1ccc(CCC(=O)NC23CC4CC(CC(C4)C2)C3)cc1)C(C)(C)C` (stereo not given), 43 nM.
On the same count and under the same terms, with `CC(C)OP(=O)(OC(C)C)C(Nc1ccc(CNC(=O)C23CC4CC(CC(C4)C2)C3)cc1)C(C)(C)C` (stereo not given) the figure was 6.7 nM; with `CC(C)(C)C(Nc1ccc(CNC(=O)C23CC4CC(CC(C4)C2)C3)cc1)P(=O)(OCc1ccccc1)OCc1ccccc1` (stereo not given), 42 nM.
With `CCOP(=O)(OCC)C(Nc1ccc(CNC(=O)Cc2ccc3ccccc3c2)cc1)C(C)(C)C` (stereo not given), the concentration for half-maximal inhibition (IC50) was 3.4 nM.
The same measure, in the same setting: with `CCOP(=O)(OCC)C(Nc1ccc(CNC(=O)C23CC4CC(CC(C4)C2)C3)cc1)c1ccc(C#N)cc1` (stereo not given) the figure was 108 nM; with `CCOP(=O)(OCC)C(Nc1ccc(CNC(=O)NC23CC4CC(CC(C4)C2)C3)cc1)C(C)(C)C` (stereo not given), 0.96 nM; with `CC(C)(C)C(Nc1ccc(CNC(=O)C23CC4CC(CC(C4)C2)C3)cc1)P(=O)(OCC(F)(F)F)OCC(F)(F)F` (stereo not given), 30 nM.
Same read-out and setting: in the case of `CCOP(=O)(OCC)C(Nc1ccc(NC(=O)C23CC4CC(CC(C4)C2)C3)cc1)C(C)(C)C` (stereo not given) it was 37 nM.
Same read-out and setting: with `CCOP(=O)(OCC)C(Nc1ccc(CNC(=O)C23CC4CC(CC(C4)C2)C3)cc1)c1ccc2ccccc2c1` (stereo not given) the figure was 186 nM.
In the case of `CCOP(=O)(OCC)C(Nc1ccc(CNC(=O)C2CCc3ccccc3C2)cc1)C(C)(C)C` (stereo not given), the IC50 turned out to be 3 nM.
Same read-out and setting: with `CC(C)OP(=O)(OC(C)C)C(Nc1ccc(CNC(=O)NC23CC4CC(CC(C4)C2)C3)cc1)C(C)(C)C` (stereo not given) the figure was 1.7 nM; with `CCOP(=O)(OCC)C(Nc1ccc(CNC(=O)C23CC4CC(CC(C4)C2)C3)cc1)C1CCCCC1` (stereo not given), 46 nM; with `CCOP(=O)(OCC)C(Nc1ccc(COC(=O)C23CC4CC(CC(C4)C2)C3)cc1)C(C)(C)C` (stereo not given), above 1000 nM.
Still for that read-out and setting: in the case of `CCOP(=O)(OCC)C(Nc1ccc(CNC(=O)C23CC4CC(CC(C4)C2)C3)cc1)c1ccc(C(=O)OC)cc1` (stereo not given) it was 230 nM.
With `CCOP(=O)(OCC)C(Nc1ccc(CNC(=O)C23CC4CC(CC(C4)C2)C3)cc1)C1CC1` (stereo not given), the IC50 is 21 nM.
Still for that read-out and setting: with `CCOP(=O)(OCC)C(Nc1ccc(CNC(=O)C23CC4CC(CC(C4)C2)C3)cc1)c1ccc(C(C)(C)C)cc1` (stereo not given) the figure was 192 nM; with `CCOP(=O)(OCC)C(Nc1ccc(CNC(=O)C23CC4CC(CC(C4)C2)C3)cc1)C(C)(C)C` (stereo not given), 5.1 nM.
Turning to `CCOP(=O)(OCC)C(Nc1ccc(CNC(=O)C2CCCCC2)cc1)C(C)(C)C` (stereo not given), the IC50 came to 23 nM.
Same read-out and setting: with `CC(C)COP(=O)(OCC(C)C)C(Nc1ccc(CNC(=O)C23CC4CC(CC(C4)C2)C3)cc1)C(C)(C)C` (stereo not given) the figure was 16 nM; with `CC(C)COP(=O)(OCC(C)C)C(Nc1ccc(CNC(=O)NC23CC4CC(CC(C4)C2)C3)cc1)C(C)(C)C` (stereo not given), 1.8 nM.
Same read-out and setting: in the case of `CCOP(=O)(OCC)C(Nc1ccc(CNC(=O)CC23CC4CC(CC(C4)C2)C3)cc1)C(C)(C)C` (stereo not given) it was 1.9 nM; in that of `CC(C)(C)C(Nc1ccc(CNC(=O)NC23CC4CC(CC(C4)C2)C3)cc1)P(=O)(OCc1ccccc1)OCc1ccccc1` (stereo not given), 2.6 nM; in that of `CCCCOP(=O)(OCCCC)C(Nc1ccc(CNC(=O)C23CC4CC(CC(C4)C2)C3)cc1)C(C)(C)C` (stereo not given), 26 nM.
On the same count and under the same terms, with `CCOP(=O)(OCC)C(Nc1ccc(CNC(=O)C23CC4CC(CC(C4)C2)C3)cc1)c1ccc(C)cc1` (stereo not given) the figure was 130 nM; with `CCOP(=O)(OCC)C(Nc1ccc(CCNC(=O)C23CC4CC(CC(C4)C2)C3)cc1)C(C)(C)C` (stereo not given), 8.2 nM.
As for `CCOP(=O)(OCC)C(Nc1ccc(CNC(=O)C23CC4CC(CC(C4)C2)C3)cc1)c1ccc(F)cc1` (stereo not given), the IC50 stood at 120 nM.
On the same count and under the same terms, in the case of `CCOP(=O)(OCC)C(Nc1ccc(CNC(=O)C23CC4CC(CC(C4)C2)C3)cc1)c1ccc(OC)cc1` (stereo not given) it was 199 nM.
On to `CC(C)(C)C(Nc1ccc(CNC(=O)NC23CC4CC(CC(C4)C2)C3)cc1)P(=O)(OCC(F)(F)F)OCC(F)(F)F` (stereo not given), for which the IC50 worked out at 3.8 nM.
On the same count and under the same terms, with `CCOP(=O)(OCC)C(Nc1ccc(CNC(=O)c2ccc3cc(O)ccc3c2)cc1)C(C)(C)C` (stereo not given) the figure was 17 nM; with `CCOP(=O)(OCC)C(Nc1ccc(CNC(=O)C23CC4CC(CC(C4)C2)C3)cc1)c1ccccc1` (stereo not given), 45 nM; with `CCOP(=O)(OCC)C(CC(C)(C)C)Nc1ccc(CNC(=O)C23CC4CC(CC(C4)C2)C3)cc1` (stereo not given), 41 nM.
Regarding `CCOP(=O)(OCC)C(Nc1ccc(CNC(=O)C23CC4CC(CC(C4)C2)C3)cc1)c1ccncc1` (stereo not given), the IC50 was 185 nM.
